{"source": "ChEMBL document CHEMBL1123541", "about": "“Preparation and antitumor activity of 7-substituted 1,2-aziridinomitosenes” (J Med Chem, 1986)", "key": {"Mus musculus [1]": {"system": "Mus musculus", "experiment": "Average weight change of BDF1 female mice at a dose of 1.5 mg/kg per injection", "format": "functional", "method_in_brief": "(§1)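 L-1210 leukemia, NCI protocol: 10^6 ascites cells implanted ip into BDF1 female mice. Six mice per dose, single dose on day 1 only, with a 36-mouse control group. Read-out is median survival time (MST), reported as %T/C = MST treated/MST control × 100, with 125 taken as significant. Average weight change is treated minus control weight.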"}, "L1210 [2]": {"system": "L1210", "experiment": "Compound was tested for antitumor activity against L-1210 Murine leukemia in BDF1 female mice at a dose of 12 mg/kg per injection", "format": "functional, Mus musculus", "method_in_brief": "(§2)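 L-1210 run per NCI protocol. 10^6 ascites cells implanted ip into BDF1 female mice. Aziridinomitosene given on day 1 only, six mice per dose, with a control group of 36 mice. Median survival time in days is recorded, and %T/C = MST treated/MST control × 100, with 125 taken as significant.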"}, "L1210 [3]": {"system": "L1210", "experiment": "Compound was tested for antitumor activity against L-1210 Murine leukemia in BDF1 female mice at a dose of 1.5 mg/kg per injection", "format": "functional, Mus musculus", "method_in_brief": "as §1"}, "L1210 [4]": {"system": "L1210", "experiment": "Compound was tested for antitumor activity against L-1210 Murine leukemia in BDF1 female mice at a dose of 6 mg/kg per injection", "format": "functional, Mus musculus", "method_in_brief": "as §2"}, "Mus musculus [5]": {"system": "Mus musculus", "experiment": "Average weight change of BDF1 female mice at a dose of 6 mg/kg per injection", "format": "functional", "method_in_brief": "(§3)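 BDF1 female mice implanted ip with 10^6 ascites leukemia cells, then given the aziridinomitosene on day 1 only, six mice per dose. Average weight change is the weight difference between the treated and control groups.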"}, "Mus musculus [6]": {"system": "Mus musculus", "experiment": "Average weight change of BDF1 female mice at a dose of 12 mg/kg per injection", "format": "functional", "method_in_brief": "as §3"}, "L1210 [7]": {"system": "L1210", "experiment": "Compound was tested for antitumor activity against L-1210 Murine leukemia in BDF1 female mice at a dose of 3 mg/kg per injection", "format": "functional, Mus musculus", "method_in_brief": "as §1"}, "Mus musculus [8]": {"system": "Mus musculus", "experiment": "Average weight change of BDF1 female mice at a dose of 3 mg/kg per injection", "format": "functional", "method_in_brief": "as §1"}, "P388 [9]": {"system": "P388", "experiment": "Compound was tested for antitumor activity against P388 Murine leukemia in BDF1 female mice at a dose of 3.2 mg/kg per injection", "format": "functional, Mus musculus", "method_in_brief": "(§4)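 P388 ascites cells (10^6) implanted ip into BDF1 female mice. Aziridinomitosene given on day 1 only, six mice per dose; ten saline-treated mice on day 1 only as controls. Read-out is median survival time in days, %T/C = MST treated/MST control × 100, with 125 taken as significant. Mitomycin C run as a positive control at its optimal dose.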"}, "P388 [10]": {"system": "P388", "experiment": "Compound was tested for antitumor activity against P388 Murine leukemia in BDF1 female mice at a dose of 1.6 mg/kg per injection (MST treated / MST control x 100)", "format": "functional, Mus musculus", "method_in_brief": "as §4"}, "Mus musculus [11]": {"system": "Mus musculus", "experiment": "Average weight change of BDF1 female mice at a dose of 1.6 mg/kg per injection", "format": "functional", "method_in_brief": "as §3"}, "P388 [12]": {"system": "P388", "experiment": "(§5) Compound was tested for antitumor activity against P388 Murine leukemia in BDF1 female mice at a dose of 12.8 mg/kg per injection", "format": "functional, Mus musculus", "design": "unit not given here", "method_in_brief": "as §4"}, "Mus musculus [13]": {"system": "Mus musculus", "experiment": "Average weight change of BDF1 female mice at a dose of 12.8 mg/kg per injection", "format": "functional", "method_in_brief": "as §3"}, "[14]": {"experiment": "Partition coefficient (logP)", "format": "physicochemical", "settings": "octanol/water"}, "P388 [15]": {"system": "P388", "experiment": "Minimum effective dose determined against P-388 Murine leukemia in BDF1 female mice.", "format": "functional", "settings": "Mus musculus, read-out: MED"}, "Mus musculus [16]": {"system": "Mus musculus", "experiment": "Average weight change of BDF1 female mice at a dose of 6.4 mg/kg per injection", "format": "functional", "method_in_brief": "as §3"}, "Mus musculus [17]": {"system": "Mus musculus", "experiment": "Average weight change of BDF1 female mice at a dose of 3.2 mg/kg per injection", "format": "functional", "method_in_brief": "as §3"}, "Mus musculus [18]": {"system": "Mus musculus", "experiment": "Average weight change of BDF1 female mice at a dose of 0.8 mg/kg per injection", "format": "functional", "method_in_brief": "as §3"}, "P388 [19]": {"system": "P388", "experiment": "Compound was tested for antitumor activity against P388 Murine leukemia in BDF1 female mice at a dose of 6.4 mg/kg per injection", "format": "functional, Mus musculus", "method_in_brief": "as §4"}, "P388 [20]": {"system": "P388", "experiment": "Compound was tested for antitumor activity against P388 Murine leukemia in BDF1 female mice at a dose of 0.8 mg/kg per injection", "format": "functional, Mus musculus", "method_in_brief": "as §4"}, "Mus musculus [21]": {"system": "Mus musculus", "experiment": "Average weight change of BDF1 female mice at a dose of 24 mg/kg per injection", "format": "functional", "method_in_brief": "as §3"}, "L1210 [22]": {"system": "L1210", "experiment": "Compound was tested for antitumor activity against L-1210 Murine leukemia in BDF1 female mice at a dose of 24 mg/kg per injection", "format": "functional, Mus musculus", "method_in_brief": "as §2"}, "Mus musculus [23]": {"system": "Mus musculus", "experiment": "Average weight change of BDF1 female mice at a dose of 25.6 mg/kg per injection", "format": "functional", "method_in_brief": "as §3"}, "P388 [24]": {"system": "P388", "experiment": "as §5", "format": "functional, Mus musculus", "method_in_brief": "as §4"}, "Mus musculus [25]": {"system": "Mus musculus", "experiment": "Average weight change of BDF1 female mice at a dose of 48 mg/kg per injection", "format": "functional", "method_in_brief": "as §3"}, "L1210 [26]": {"system": "L1210", "experiment": "Compound was tested for antitumor activity against L-1210 Murine leukemia in BDF1 female mice at a dose of 48 mg/kg per injection", "format": "functional, Mus musculus", "method_in_brief": "as §2"}, "P388 [27]": {"system": "P388", "experiment": "Compound was tested for antitumor activity against P388 Murine leukemia in BDF1 female mice at a dose of 25.6 mg/kg per injection", "format": "functional, Mus musculus", "method_in_brief": "as §4"}, "P388 [28]": {"system": "P388", "experiment": "Compound was tested for antitumor activity against P388 Murine leukemia in BDF1 female mice at a dose of 1.6 mg/kg per injection given as MST treated / MST control x 100", "format": "functional, Mus musculus", "method_in_brief": "as §4"}}, "data": [{"smiles": "CO[C@@]12[C@H](COC(N)=O)C3=C(C(=O)C(C)=C(N)C3=O)N1C[C@@H]1N[C@@H]12", "note": "[MITOMYCIN]", "values": [{"measurement": "Weight change", "setting": "Mus musculus [1]", "value": -0.8, "unit": "g"}, {"measurement": "% T/C", "setting": "L1210 [2]", "value": 118, "unit": "%"}, {"measurement": "T/C", "setting": "L1210 [3]", "value": 116, "unit": "%"}, {"measurement": "% T/C", "setting": "L1210 [4]", "value": 146, "unit": "%"}, {"measurement": "Weight change", "setting": "Mus musculus [5]", "value": -3.3, "unit": "g"}, {"measurement": "Weight change", "setting": "Mus musculus [6]", "value": -4.8, "unit": "g"}, {"measurement": "T/C", "setting": "L1210 [7]", "value": 118, "unit": "%"}, {"measurement": "Weight change", "setting": "Mus musculus [8]", "value": -0.9, "unit": "g"}]}, {"smiles": "COC1=C(C)C(=O)c2c(c(COC(N)=O)c3n2CC2C3N2C)C1=O", "note": "(configuration not stated)", "values": [{"measurement": "MST", "setting": "P388 [9]", "value": 188, "unit": "days"}, {"measurement": "T/C", "setting": "P388 [10]", "value": 156, "unit": "%"}, {"measurement": "Weight change", "setting": "Mus musculus [11]", "value": -0.2, "unit": "g"}, {"measurement": "MST", "setting": "P388 [12]", "value": 213}, {"measurement": "Weight change", "setting": "Mus musculus [13]", "value": -1.7, "unit": "g"}, {"measurement": "logP", "setting": "[14]", "value": 1.28}, {"measurement": "minimal effective dose", "setting": "P388 [15]", "value": 0.8, "unit": "mg/kg"}, {"measurement": "Weight change", "setting": "Mus musculus [16]", "value": -0.3, "unit": "g"}, {"measurement": "Weight change", "setting": "Mus musculus [17]", "value": 0.5, "unit": "g"}, {"measurement": "Weight change", "setting": "Mus musculus [18]", "value": 0.8, "unit": "g"}, {"measurement": "MST", "setting": "P388 [19]", "value": 213, "unit": "days"}, {"measurement": "MST", "setting": "P388 [20]", "value": 150, "unit": "days"}]}, {"smiles": "CC1=C(N)C(=O)c2c(COC(N)=O)c3n(c2C1=O)CC1NC31", "note": "(configuration not stated)", "values": [{"measurement": "Weight change", "setting": "Mus musculus [21]", "value": -0.3, "unit": "g"}, {"measurement": "MST", "setting": "L1210 [22]", "value": 100, "unit": "days"}, {"measurement": "Weight change", "setting": "Mus musculus [23]", "value": -0.8, "unit": "g"}, {"measurement": "MST", "setting": "P388 [24]", "value": 117, "unit": "days"}, {"measurement": "T/C", "setting": "L1210 [2]", "value": 100, "unit": "%"}, {"measurement": "T/C", "setting": "L1210 [4]", "value": 100, "unit": "%"}, {"measurement": "Weight change", "setting": "Mus musculus [13]", "value": -0.8, "unit": "g"}, {"measurement": "Weight change", "setting": "Mus musculus [5]", "value": 0.1, "unit": "g"}, {"measurement": "logP", "setting": "[14]", "value": 0.23}, {"measurement": "Weight change", "setting": "Mus musculus [6]", "value": 0, "unit": "g"}, {"measurement": "minimal effective dose", "setting": "P388 [15]", "value": 25.6, "unit": "mg/kg"}, {"measurement": "Weight change", "setting": "Mus musculus [25]", "value": 0.2, "unit": "g"}, {"measurement": "Weight change", "setting": "Mus musculus [16]", "value": -1.2, "unit": "g"}, {"measurement": "MST", "setting": "L1210 [26]", "value": 94, "unit": "days"}, {"measurement": "MST", "setting": "P388 [19]", "value": 117, "unit": "%T/C"}, {"measurement": "MST", "setting": "P388 [27]", "value": 128, "unit": "% T/C"}, {"measurement": "T/C", "setting": "P388 [28]", "value": 211, "unit": "%"}]}]}
